According to ChEMBL document CHEMBL4052594, “Discovery of Pyrrolidine-Containing GPR40 Agonists: Stereochemistry Effects a Change in Binding Mode” (J Med Chem, 2017):
pEC50, pKi: −log10 of the molar value. Calls of active or inactive are those of the source. The rule behind the calls is not given here.

Experiments:
[1] = biological target: T1, Nuclear receptor subfamily 1 group I member 2 (Homo sapiens, UniProt O75469); test: Antagonist activity at PXR (unknown origin); format: ADME
T1 sequence (O75469 whole entry): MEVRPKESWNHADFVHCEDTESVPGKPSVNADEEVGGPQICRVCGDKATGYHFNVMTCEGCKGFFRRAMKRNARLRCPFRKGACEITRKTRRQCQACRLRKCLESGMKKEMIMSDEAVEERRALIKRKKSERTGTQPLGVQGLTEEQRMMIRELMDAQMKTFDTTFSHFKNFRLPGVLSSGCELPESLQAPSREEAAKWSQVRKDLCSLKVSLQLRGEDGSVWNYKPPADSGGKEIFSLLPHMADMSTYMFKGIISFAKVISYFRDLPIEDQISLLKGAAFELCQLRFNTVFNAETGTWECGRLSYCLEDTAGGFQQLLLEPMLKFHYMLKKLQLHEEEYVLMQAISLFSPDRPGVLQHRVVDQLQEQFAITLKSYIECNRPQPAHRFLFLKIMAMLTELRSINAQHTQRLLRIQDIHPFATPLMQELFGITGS

[2] = biological target: Free fatty acid receptor 1 (Mus musculus, UniProt Q76JU9); test: Agonist activity at mouse GPR40 expressed in CHO-A12 cells assessed as increase in intracellular calcium flux measured for 100 secs by FLIPR assay; format: functional, cell-based
[3] = Antagonist activity at sodium channel (unknown origin); details: human
[4] = biological target: T2, PPARgamma (Homo sapiens, UniProt P37231); test: Transactivation of human Gal4 fused PPARgamma-LBD expressed in HEK293 cells at 4.8 uM after 18 hrs by luciferase reporter gene assay relative to […]; format: cell-based; details: HEK293 cells expressing Gal4-fused human PPARgamma-LBD
T2 sequence (P37231 whole entry): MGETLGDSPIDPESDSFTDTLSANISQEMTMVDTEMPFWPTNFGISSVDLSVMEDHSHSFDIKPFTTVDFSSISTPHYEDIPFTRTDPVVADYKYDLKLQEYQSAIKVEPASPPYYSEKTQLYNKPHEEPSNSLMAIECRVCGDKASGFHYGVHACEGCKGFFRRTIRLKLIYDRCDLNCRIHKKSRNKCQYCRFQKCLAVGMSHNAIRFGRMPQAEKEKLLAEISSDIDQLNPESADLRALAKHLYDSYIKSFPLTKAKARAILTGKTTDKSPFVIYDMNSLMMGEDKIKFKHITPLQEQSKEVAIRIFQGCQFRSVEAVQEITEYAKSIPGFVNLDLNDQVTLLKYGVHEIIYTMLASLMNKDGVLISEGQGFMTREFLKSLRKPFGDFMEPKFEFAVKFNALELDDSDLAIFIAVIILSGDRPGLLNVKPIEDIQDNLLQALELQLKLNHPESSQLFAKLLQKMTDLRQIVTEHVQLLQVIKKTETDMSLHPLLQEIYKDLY

[5] = biological target: Free fatty acid receptor 1 (Mus musculus) (UniProt Q76JU9); test: Intrinsic activity at mouse GPR40 expressed in CHO-A12 cells assessed as increase in intracellular calcium flux at 8.3 uM measured for 100 secs by FLIPR assay […]; format: functional, cell-based
[6] = biological target: T3, Free fatty acid receptor 1 (Homo sapiens, UniProt O14842); test: Binding affinity to human GPR40 expressed in HEK293 cell membranes after 1 hr by radioligand displacement based scintillation counting method
Outline: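 Binding of human GPR40 measured as Ki against a radioligand. Mean of at least two runs. Displacement of the label appears as a negative slope and potentiation as a positive one.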

[7] = biological target: T4, Peroxisome proliferator-activated receptor gamma (Homo sapiens, UniProt P37231); test: Transactivation of human Gal4 fused PPARgamma-LBD expressed in HEK293 cells after 18 hrs by luciferase reporter gene assay; format: cell-based
T4 sequence (P37231 whole entry): T2 sequence (P37231 whole entry)
Outline: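 Gal4 gene reporter transactivation assay for PPARγ; EC50 and Ymax reported.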

[8] = biological target: T3, Free fatty acid receptor 1; test: Agonist activity at human GPR40 expressed in CHO-A12 cells assessed as increase in intracellular calcium flux measured for 100 secs by FLIPR assay; format: functional, cell-based
[9] = Cmax in C57BL/6J mouse at 10 mg/kg, po; format: ADME, organism-based; design: dose 10 mg/kg, route oral; details: in vivo
[10] = biological target: T3, Free fatty acid receptor 1; test: Partial agonist activity at human GPR40 inducibly expressed in HEK293 cells assessed as increase in intracellular calcium flux measured for 100 secs by FLIPR assay; format: functional, cell-based
[11] = biological target: T3, Free fatty acid receptor 1; test: Intrinsic activity at human GPR40 transfected in HEK293 cells assessed as induction of cAMP accumulation at 16.7 uM incubated for 30 to 45 mins by HTRF assay relative to […]; format: functional, cell-based
[12] = biological target: Free fatty acid receptor 1 (Mus musculus) (UniProt Q76JU9); test: Agonist activity at GPR40 in mouse STC1 cells assessed as induction of GLP-1 secretion measured after 1 hr by HTRF assay; format: cell-based
[13] = biological target: T3, Free fatty acid receptor 1; test: Agonist activity at human GPR40 transfected in HEK293 cells assessed as induction of cAMP accumulation incubated for 30 to 45 mins by HTRF assay; format: functional, cell-based
[14] = AUC (0 to 4 hrs) in C57BL/6J mouse at 10 mg/kg, po; format: ADME, organism-based; design: time < 4 hr, dose 10 mg/kg, route oral; details: in vivo
[15] = test system: Mus musculus; test: Antidiabetic activity in C57BL/6J mouse assessed as reduction of plasma glucose excursion at 10 to 100 mg/kg, po pretreated for 1 hr followed by glucose challenge measured up to 120 mins by iGTT; format: functional, organism-based

T3 sequence (O14842 whole entry): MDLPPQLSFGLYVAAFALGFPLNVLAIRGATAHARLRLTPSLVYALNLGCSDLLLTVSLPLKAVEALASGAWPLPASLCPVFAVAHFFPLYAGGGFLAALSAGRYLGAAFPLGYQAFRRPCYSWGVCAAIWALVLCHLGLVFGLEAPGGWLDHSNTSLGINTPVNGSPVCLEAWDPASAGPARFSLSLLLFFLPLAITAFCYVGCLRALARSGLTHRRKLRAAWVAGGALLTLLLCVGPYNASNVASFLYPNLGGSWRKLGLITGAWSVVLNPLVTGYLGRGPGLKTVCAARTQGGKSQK
Sequence of Free fatty acid receptor 1 (Mus musculus, UniProt Q76JU9) (Q76JU9 whole entry): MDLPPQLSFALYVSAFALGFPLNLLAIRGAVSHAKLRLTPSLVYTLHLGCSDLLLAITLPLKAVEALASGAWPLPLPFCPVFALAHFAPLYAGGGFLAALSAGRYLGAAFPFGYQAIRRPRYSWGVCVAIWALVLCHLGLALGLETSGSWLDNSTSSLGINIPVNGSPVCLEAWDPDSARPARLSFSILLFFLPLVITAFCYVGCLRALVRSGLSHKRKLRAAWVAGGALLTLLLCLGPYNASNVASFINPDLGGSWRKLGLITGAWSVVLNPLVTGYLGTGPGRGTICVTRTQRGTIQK
Sequence of Free fatty acid receptor 1 (Mus musculus) (Q76JU9 whole entry): as above

Row | inhibition (INH) [1] | pEC50 [2] | INH [3] [µM] | Intrinsic activity [5] [%] | pKi [6] | pEC50 [7] | pEC50 [8] | Cmax [9] [µM] | Activity [10] | Intrinsic activity [11] [%] | Activity [12] | pEC50 [13] | AUC(0-t) at 4 h [14] [µM·h] | inhibition (INH) [3] | SMILES | Emax at 18 h, 4.8 µM [4] [%] | Activity [15]
1 | Active | 5.35 | 4 | 54 to 66 | 6.05 | 4.77 | 6.47 | – | – | – | – | – | – | – | O=C(O)C[C@@H]1CCCN1c1ccc(OCc2ccc(Cl)cc2Cl)cc1 | 54 | –
2 | – | 6.48 | – | 84 | 7.41 to 7.46 | – | 7.14 | 4.7 | Active | 5 | inactive | < 4.70 | 7 | – | Cc1ccccc1Oc1ccc(N2C[C@@H](C(F)(F)F)C[C@H]2CC(=O)O)cc1 | – | inactive
3 | Active | 5.47 | – | 41 to 73 | – | – | 6.72 | – | – | – | – | – | – | Active | Cc1ccccc1COc1ccc(N2CCC[C@H]2CC(=O)O)cc1 | – | –
